Laboratory results reported in ChEMBL document CHEMBL2146394, “Design and synthesis of pyrrolo[3,2-d]pyrimidine HER2/EGFR dual inhibitors: improvement of the physicochemical and pharmacokinetic profiles for potent in vivo anti-tumor efficacy” (Bioorg Med Chem, 2012).

Key:
[1] = target: Receptor tyrosine-protein kinase erbB-4 (Homo sapiens, UniProt Q15303); experiment: Inhibition of HER4 cytoplasmic domain after 5 mins by scintillation counter
Outline: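 HER4 cytoplasmic domain run as in the HER2/EGFR radiometric [γ-³²P]ATP filter assay: 5 min enzyme–compound preincubation, 10 min reaction at room temperature, TCA stop, scintillation count, nonlinear-regression IC₅₀.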

[2] = target: Inhibitor of nuclear factor kappa-B kinase subunit beta (Homo sapiens, UniProt O14920); experiment: Inhibition of C-terminal FLAG-tagged IKKbeta expressed in baculovirus after 5 mins by scintillation counter
[3] = target: Serine/threonine-protein kinase PLK1 (Homo sapiens, UniProt P53350); experiment: Inhibition of N-terminal FLAG-tagged PLK1 expressed in baculovirus after 5 mins by scintillation counter
[4] = target: Mitogen-activated protein kinase 3 (Homo sapiens, UniProt P27361); experiment: Inhibition of N-terminal FLAG-tagged ERK1 expressed in baculovirus after 5 mins by scintillation counter
Mitogen-activated protein kinase 3, sequence (P27361 whole entry): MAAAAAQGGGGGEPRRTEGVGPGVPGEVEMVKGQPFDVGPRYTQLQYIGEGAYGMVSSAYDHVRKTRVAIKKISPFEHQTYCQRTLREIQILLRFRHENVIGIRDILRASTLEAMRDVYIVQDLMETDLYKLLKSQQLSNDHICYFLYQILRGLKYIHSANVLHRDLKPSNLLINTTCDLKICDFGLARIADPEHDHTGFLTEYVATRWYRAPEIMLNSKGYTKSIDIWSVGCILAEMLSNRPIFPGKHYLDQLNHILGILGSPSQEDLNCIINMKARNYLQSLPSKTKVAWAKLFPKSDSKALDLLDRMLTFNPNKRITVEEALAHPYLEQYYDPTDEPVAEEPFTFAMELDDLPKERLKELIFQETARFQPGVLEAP

Focal adhesion kinase 1 = Focal adhesion kinase 1 (Homo sapiens, UniProt Q05397); experiment: Inhibition of full length N-terminal FLAG-tagged FAK expressed in baculovirus after 5 mins
Outline: (§1)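 AlphaScreen tyrosine kinase assay: 50 mmol/L Tris-HCl pH 7.5, 5 mmol/L MnCl₂, 5 mmol/L MgCl₂, 0.01% Tween-20, 2 mmol/L DTT, biotinylated poly-Glu-Tyr (4:1), kinase-optimized enzyme, ATP and time (5–60 min). Seven compound concentrations, 0.01–10000 nmol/L, preincubated 5 min at room temperature. Stopped with EDTA plus streptavidin donor and PY-100 or PT66 acceptor beads; read after >12 h in the dark. Controls: no compound; no ATP.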

[5] = target: Dual specificity mitogen-activated protein kinase kinase 1 (Homo sapiens, UniProt Q02750); experiment: Inhibition of N-terminal GST-tagged MEK1 after 5 mins by scintillation counter
[6] = target: Insulin-like growth factor 1 receptor (Homo sapiens, UniProt P08069); experiment: Inhibition of IGF-1R after 5 mins; outline: as §1
[7] = Antitumor activity against human 4-1ST cells xenografted in BALB/c nu/nu mouse at 50 mg/kg, po bid administered 14 days measured on day 31 relative to control; assay type: functional
Outline: (§2)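 4-1ST human gastric tumour tissue from donor animals minced and implanted subcutaneously in nude mice or nude rats. Tumours of 200–300 mm³ used. Compounds in 0.5% (w/v) methylcellulose given orally twice daily at 10 mL/kg for 14 days; control got vehicle. Doses expressed as salt-free. Caliper volume (a×b²/2) measured blind 2–3 times weekly. T/C (%) versus control; five mice or eight rats per group.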

[8] = target: Serine/threonine-protein kinase B-raf (Homo sapiens, UniProt P15056); experiment: Inhibition of N-terminal FLAG-tagged B-raf expressed in baculovirus after 5 mins by scintillation counter
[9] = target: Protein kinase C theta type (Homo sapiens, UniProt Q04759); experiment: Inhibition of N-terminal FLAG-tagged PKCtheta expressed in baculovirus after 5 mins by scintillation counter
[10] = target: Mast/stem cell growth factor receptor Kit (Homo sapiens, UniProt P10721); experiment: Inhibition of c-kit after 5 mins; outline: as §1
[11] = target: Mitogen-activated protein kinase kinase kinase 1 (Homo sapiens, UniProt Q13233); experiment: Inhibition of C-terminal FLAG-tagged MEKK expressed in baculovirus after 5 mins by scintillation counter
Aurora kinase B = Aurora kinase B (Homo sapiens, UniProt Q96GD4); experiment: Inhibition of N-terminal His6-tagged Aurora B expressed in baculovirus after 5 mins by scintillation counter
Aurora kinase B, sequence (Q96GD4 whole entry): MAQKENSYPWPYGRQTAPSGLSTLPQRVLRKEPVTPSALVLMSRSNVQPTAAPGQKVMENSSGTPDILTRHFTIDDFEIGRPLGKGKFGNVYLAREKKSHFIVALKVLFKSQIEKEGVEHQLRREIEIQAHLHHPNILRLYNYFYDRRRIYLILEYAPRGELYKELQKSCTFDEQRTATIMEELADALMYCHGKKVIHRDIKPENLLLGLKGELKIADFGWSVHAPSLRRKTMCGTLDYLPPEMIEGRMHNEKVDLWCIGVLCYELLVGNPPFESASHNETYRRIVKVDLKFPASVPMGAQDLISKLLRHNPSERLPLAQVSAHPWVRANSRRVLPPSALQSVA

[12] = Antitumor activity against human 4-1ST cells xenografted in F344/N jcl-rnu rat at 25 mg/kg, po bid administered 14 days measured on day 31 relative to control; assay type: functional; outline: as §2
[13] = target: Vascular endothelial growth factor receptor 2 (Homo sapiens, UniProt P35968); experiment: Inhibition of N-terminal FLAG-tagged VEGFR2 cytoplasmic domain expressed in baculovirus after 5 mins; outline: as §1
[14] = target: T1, Tyrosine-protein kinase Lyn (Homo sapiens, UniProt P07948); experiment: Inhibition of LYN B after 5 mins; outline: as §1
T1 sequence (P07948 whole entry): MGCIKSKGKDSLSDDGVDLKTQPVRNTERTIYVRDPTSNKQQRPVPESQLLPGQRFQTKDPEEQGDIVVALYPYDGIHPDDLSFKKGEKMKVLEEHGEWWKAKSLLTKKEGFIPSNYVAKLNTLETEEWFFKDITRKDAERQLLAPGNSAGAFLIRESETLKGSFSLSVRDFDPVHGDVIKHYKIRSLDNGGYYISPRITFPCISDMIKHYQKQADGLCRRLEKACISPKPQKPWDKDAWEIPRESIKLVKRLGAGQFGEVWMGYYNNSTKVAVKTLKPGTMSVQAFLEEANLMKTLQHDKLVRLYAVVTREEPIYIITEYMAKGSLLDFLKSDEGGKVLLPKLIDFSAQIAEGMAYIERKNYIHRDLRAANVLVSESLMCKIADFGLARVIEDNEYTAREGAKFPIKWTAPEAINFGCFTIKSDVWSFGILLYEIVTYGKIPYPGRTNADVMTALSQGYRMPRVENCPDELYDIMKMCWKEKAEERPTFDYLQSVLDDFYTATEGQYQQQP

[15] = target: Proto-oncogene tyrosine-protein kinase Src (Homo sapiens, UniProt P12931); experiment: Inhibition of Src after 5 mins; outline: as §1
[16] = target: Mitogen-activated protein kinase kinase kinase 7 (Homo sapiens, UniProt O43318); experiment: Inhibition of N-terminal FLAG-tagged TAK1 expressed in baculovirus after 5 mins by scintillation counter
Mitogen-activated protein kinase kinase kinase 7, sequence (O43318 whole entry): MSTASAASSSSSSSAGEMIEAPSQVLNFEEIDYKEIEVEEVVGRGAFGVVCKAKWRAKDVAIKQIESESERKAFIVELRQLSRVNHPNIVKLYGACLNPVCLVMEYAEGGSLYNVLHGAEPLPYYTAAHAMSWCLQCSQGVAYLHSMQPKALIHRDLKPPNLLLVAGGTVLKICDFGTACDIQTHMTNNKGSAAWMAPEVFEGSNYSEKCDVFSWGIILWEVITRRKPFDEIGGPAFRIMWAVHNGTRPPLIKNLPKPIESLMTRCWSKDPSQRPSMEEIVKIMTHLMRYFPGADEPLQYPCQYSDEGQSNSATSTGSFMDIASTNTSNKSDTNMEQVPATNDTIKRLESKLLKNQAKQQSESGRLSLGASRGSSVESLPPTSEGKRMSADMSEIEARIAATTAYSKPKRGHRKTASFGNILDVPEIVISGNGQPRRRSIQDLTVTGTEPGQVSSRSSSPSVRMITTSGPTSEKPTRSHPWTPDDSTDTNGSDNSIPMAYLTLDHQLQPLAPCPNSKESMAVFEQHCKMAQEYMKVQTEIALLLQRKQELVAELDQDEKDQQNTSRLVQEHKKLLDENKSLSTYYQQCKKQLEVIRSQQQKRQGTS

[17] = target: Glycogen synthase kinase-3 beta (Homo sapiens, UniProt P49841); experiment: Inhibition of N-terminal FLAG-tagged GSK3beta expressed in baculovirus after 5 mins by scintillation counter
Glycogen synthase kinase-3 beta, sequence (P49841 whole entry): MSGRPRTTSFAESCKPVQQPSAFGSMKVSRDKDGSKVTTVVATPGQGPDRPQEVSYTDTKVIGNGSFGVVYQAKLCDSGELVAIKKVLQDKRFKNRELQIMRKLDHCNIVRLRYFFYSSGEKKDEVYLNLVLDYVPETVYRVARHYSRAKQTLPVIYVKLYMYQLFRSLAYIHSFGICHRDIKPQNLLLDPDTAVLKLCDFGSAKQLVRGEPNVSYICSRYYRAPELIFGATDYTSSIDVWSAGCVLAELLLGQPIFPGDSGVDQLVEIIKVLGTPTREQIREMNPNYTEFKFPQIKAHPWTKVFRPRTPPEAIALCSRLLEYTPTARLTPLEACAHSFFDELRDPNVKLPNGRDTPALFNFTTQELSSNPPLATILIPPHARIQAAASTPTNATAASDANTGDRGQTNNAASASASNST

Angiopoietin-1 receptor = Angiopoietin-1 receptor (Homo sapiens, UniProt Q02763); experiment: Inhibition of TIE2 after 5 mins; outline: as §1
[18] = target: Tyrosine-protein kinase CSK (Homo sapiens, UniProt P41240); experiment: Inhibition of CSK after 5 mins; outline: as §1
[19] = Antitumor activity against human 4-1ST cells xenografted in F344/N jcl-rnu rat at 12.5 mg/kg, po bid administered 14 days measured on day 31 relative to control; assay type: functional; outline: as §2
[20] = target: Mitogen-activated protein kinase kinase kinase 5 (Homo sapiens, UniProt Q99683); experiment: Inhibition of N-terminal FLAG-tagged ASK1 expressed in baculovirus after 5 mins by scintillation counter
Mitogen-activated protein kinase kinase kinase 5, sequence (Q99683 whole entry): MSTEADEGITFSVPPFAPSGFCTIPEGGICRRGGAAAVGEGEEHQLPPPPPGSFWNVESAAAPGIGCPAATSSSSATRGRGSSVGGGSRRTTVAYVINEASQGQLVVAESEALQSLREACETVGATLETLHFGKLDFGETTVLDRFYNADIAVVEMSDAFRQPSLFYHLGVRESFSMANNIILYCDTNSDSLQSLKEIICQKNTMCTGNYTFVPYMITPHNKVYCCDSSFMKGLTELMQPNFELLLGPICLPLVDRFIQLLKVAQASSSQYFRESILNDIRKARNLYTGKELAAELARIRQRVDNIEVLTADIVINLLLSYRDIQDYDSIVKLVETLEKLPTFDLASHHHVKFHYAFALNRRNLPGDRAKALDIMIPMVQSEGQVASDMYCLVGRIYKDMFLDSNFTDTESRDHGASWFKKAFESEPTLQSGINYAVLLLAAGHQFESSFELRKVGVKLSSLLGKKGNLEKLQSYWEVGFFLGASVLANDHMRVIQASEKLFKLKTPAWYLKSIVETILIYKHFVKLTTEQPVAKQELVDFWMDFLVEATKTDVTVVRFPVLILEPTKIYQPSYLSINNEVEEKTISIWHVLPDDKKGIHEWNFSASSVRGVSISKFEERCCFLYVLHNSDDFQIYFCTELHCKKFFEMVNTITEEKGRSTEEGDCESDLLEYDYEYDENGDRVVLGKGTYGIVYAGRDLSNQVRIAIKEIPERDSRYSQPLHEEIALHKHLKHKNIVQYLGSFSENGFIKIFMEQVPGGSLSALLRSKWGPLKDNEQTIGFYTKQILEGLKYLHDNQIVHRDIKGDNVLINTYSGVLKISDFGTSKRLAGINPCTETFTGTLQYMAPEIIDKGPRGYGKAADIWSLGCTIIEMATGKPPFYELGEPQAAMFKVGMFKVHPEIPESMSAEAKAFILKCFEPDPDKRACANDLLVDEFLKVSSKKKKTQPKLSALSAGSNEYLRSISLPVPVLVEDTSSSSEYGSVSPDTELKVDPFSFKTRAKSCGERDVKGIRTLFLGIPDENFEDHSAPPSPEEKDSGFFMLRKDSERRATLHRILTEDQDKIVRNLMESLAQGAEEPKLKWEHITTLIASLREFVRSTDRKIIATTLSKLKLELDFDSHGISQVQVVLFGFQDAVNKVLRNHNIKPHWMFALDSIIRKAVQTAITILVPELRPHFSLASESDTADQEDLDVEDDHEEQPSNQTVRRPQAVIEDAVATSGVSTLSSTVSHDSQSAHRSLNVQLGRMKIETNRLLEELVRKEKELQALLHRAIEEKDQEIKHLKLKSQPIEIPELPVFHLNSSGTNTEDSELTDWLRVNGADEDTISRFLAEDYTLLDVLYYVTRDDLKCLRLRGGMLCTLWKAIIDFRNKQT

[21] = target: T1, Tyrosine-protein kinase Lyn; experiment: Inhibition of LYN A after 5 mins; outline: as §1
[22] = target: Mitogen-activated protein kinase 14 (Homo sapiens, UniProt Q16539); experiment: Inhibition of N-terminal FLAG-tagged p38alpha expressed in baculovirus after 5 mins by scintillation counter
[23] = target: Fibroblast growth factor receptor 3 (Homo sapiens, UniProt P22607); experiment: Inhibition of FGFR3 after 5 mins; outline: as §1
Insulin receptor = Insulin receptor (Homo sapiens, UniProt P06213); experiment: Inhibition of INSR after 5 mins; outline: as §1
[24] = target: Fibroblast growth factor receptor 1 (Homo sapiens, UniProt P11362); experiment: Inhibition of FGFR1 after 5 min; outline: as §1
[25] = target: Mitogen-activated protein kinase 8 (Homo sapiens, UniProt P45983); experiment: Inhibition of N-terminal FLAG-tagged JNK1 expressed in baculovirus after 5 mins by scintillation counter
[26] = target: Dual specificity protein kinase TTK (Homo sapiens, UniProt P33981); experiment: Inhibition of N-terminal FLAG-tagged TTK expressed in baculovirus after 5 mins by scintillation counter
[27] = target: Dual specificity mitogen-activated protein kinase kinase 5 (Homo sapiens, UniProt Q13163); experiment: Inhibition of N-terminal FLAG-tagged MEK5 expressed in baculovirus after 5 mins by scintillation counter
[28] = target: Tyrosine-protein kinase ZAP-70 (Homo sapiens, UniProt P43403); experiment: Inhibition of ZAP70 after 5 mins; outline: as §1
[29] = Antitumor activity against human 4-1ST cells xenografted in BALB/c nu/nu mouse at 100 mg/kg, po bid administered 14 days measured on day 31 relative to control; assay type: functional; outline: as §2
[30] = target: Hepatocyte growth factor receptor (Homo sapiens, UniProt P08581); experiment: Inhibition of c-Met after 5 mins; outline: as §1
[31] = target: Vascular endothelial growth factor receptor 1 (Homo sapiens, UniProt P17948); experiment: Inhibition of VEGFR1 after 5 mins; outline: as §1
Vascular endothelial growth factor receptor 1, sequence (P17948 whole entry): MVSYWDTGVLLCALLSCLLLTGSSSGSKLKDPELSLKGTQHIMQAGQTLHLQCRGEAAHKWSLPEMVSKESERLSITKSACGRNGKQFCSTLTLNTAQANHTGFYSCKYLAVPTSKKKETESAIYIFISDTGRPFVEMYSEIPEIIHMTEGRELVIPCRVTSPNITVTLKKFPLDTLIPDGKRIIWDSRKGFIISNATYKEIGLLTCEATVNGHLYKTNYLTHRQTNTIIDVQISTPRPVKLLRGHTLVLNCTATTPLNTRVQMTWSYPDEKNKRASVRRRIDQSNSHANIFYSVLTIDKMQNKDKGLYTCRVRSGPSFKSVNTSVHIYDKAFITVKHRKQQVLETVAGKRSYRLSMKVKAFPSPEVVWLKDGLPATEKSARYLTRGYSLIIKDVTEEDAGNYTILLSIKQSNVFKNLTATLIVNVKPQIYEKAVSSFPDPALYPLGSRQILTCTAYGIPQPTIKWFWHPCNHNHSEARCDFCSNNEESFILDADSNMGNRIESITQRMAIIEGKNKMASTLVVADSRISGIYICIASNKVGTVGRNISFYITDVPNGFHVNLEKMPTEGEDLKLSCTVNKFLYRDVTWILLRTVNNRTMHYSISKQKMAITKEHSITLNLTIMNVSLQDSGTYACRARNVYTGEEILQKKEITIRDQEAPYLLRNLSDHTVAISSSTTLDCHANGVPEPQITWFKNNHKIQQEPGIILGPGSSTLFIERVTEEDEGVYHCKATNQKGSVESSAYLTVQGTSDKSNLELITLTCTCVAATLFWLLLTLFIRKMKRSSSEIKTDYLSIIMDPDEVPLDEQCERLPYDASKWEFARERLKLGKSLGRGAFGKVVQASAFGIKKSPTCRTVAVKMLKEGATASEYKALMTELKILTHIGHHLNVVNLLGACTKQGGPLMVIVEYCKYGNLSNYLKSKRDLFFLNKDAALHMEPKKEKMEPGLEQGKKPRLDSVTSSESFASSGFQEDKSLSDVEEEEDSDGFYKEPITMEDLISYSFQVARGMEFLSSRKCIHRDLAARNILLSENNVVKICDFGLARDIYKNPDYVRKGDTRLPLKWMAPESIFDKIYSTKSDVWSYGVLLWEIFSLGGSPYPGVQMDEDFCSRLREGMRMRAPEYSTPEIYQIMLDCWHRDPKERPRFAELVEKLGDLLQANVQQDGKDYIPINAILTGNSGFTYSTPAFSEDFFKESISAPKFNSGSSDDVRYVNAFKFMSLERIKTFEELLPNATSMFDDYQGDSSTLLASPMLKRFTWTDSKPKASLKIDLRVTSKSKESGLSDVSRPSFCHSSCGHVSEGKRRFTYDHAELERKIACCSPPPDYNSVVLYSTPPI

[32] = target: Cytoplasmic tyrosine-protein kinase BMX (Homo sapiens, UniProt P51813); experiment: Inhibition of full length N-terminal FLAG-tagged BMX expressed in baculovirus after 5 mins; outline: as §1

CC(C)(C(=O)NCCn1ccc2ncnc(Nc3ccc(Oc4cccc(Cl)c4)c(Cl)c3)c21)S(C)(=O)=O.Cc1ccc(S(=O)(=O)O)cc1
IC50 [1]: 0.16 µM
IC50 [2]: > 10 µM
IC50 [3]: > 10 µM
IC50 [4]: > 10 µM
IC50 (Focal adhesion kinase 1): > 10 µM
IC50 [5]: 0.98 µM
IC50 [6]: > 10 µM
T/C [7]: 41%
IC50 [8]: > 10 µM
IC50 [9]: > 10 µM
IC50 [10]: > 10 µM
IC50 [11]: > 10 µM
IC50 (Aurora kinase B): 0.5 µM
T/C [12]: -1%
IC50 [13]: > 10 µM
IC50 [14]: 3.3 µM
IC50 [15]: > 10 µM
IC50 [16]: > 10 µM
IC50 [17]: > 10 µM
IC50 (Angiopoietin-1 receptor): > 10 µM
IC50 [18]: 5.1 µM
T/C [19]: 41%
IC50 [20]: > 10 µM
IC50 [21]: 3.6 µM
IC50 [22]: > 10 µM
IC50 [23]: > 10 µM
IC50 (Insulin receptor): > 10 µM
IC50 [24]: > 10 µM
IC50 [25]: > 10 µM
IC50 [26]: > 10 µM
IC50 [27]: > 10 µM
IC50 [28]: > 10 µM
T/C [29]: 0%
IC50 [30]: 3.9 µM
IC50 [31]: > 10 µM
IC50 [32]: > 10 µM
